Screens (PubChem)
Sampled rows, rich in hits. Any-hit rate of the full collection: about 3.4%.
RanGTP-Imp inh: inhibitors of RanGTP-importin-beta interaction, primary screen, biochemical, FRET, CFP-Ran, YFP-importin-beta, homogeneous | cell-free CFP-Ran/YFP-importin-beta FRET ratio | inhibition, % (no concentration beside the values) | 300,000 tested, 1.1% active | AID 2216;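 active = more than half of the replicate wells show a fall in the fluorescence ratio signal beyond about 16%, limit read from the data, passing the limit was not always enough; inconclusive = exactly half of the replicate wells pass the set limit; inactive = fewer than half of replicates pass the limit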;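 note: 0% = DMSO wells and 100% = Ran loaded with GDP instead of GTP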
Runt-CBFb FRET: Runt domain-CBFb interaction inhibition. 220,000 tested, 0.46% active. Cerulean-Runt/Venus-CBFb FRET ratio 530/480, 1 h. AID 1496. Q01196+Q13951. inhibition, % at 20 µM;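 active = inhibition over about 50% at 20 µM in the single-dose screen, limit read from the data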;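 note: 0% = DMSO wells and 100% = excess unlabeled CBFb competitor control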
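test system = Cerulean-Runt domain fusion protein, energy donor | probe or stimulus = Venus-CBFb binding partner, 100 nM | incubation = two 1 h room-temperature incubations shielded from light | detection = fluorescence energy transfer, 422 nm excitation, 530/480 nm emission | measure = loss of energy transfer signal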
Efa HMGR inh: blocks class II HMG-CoA reductase of Enterococcus faecalis; purified E. faecalis HMGR, NADPH absorbance 340 nm kinetic; inhibition, % at 10 µM; 190,000 tested, 0.41% active; AID 1066;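 active = inhibition above a set limit, the median over all tested compounds plus 3 SD, cut at about 9.5% in these data; inconclusive = no clear call, values can overlap the other calls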;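 note: enzyme runs in reverse so mevalonate oxidation gives rising NADPH absorbance; 0% = complete reaction with DMSO and 100% = background rate lacking mevalonate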
PHOSPHO1 inh: blocks human PHOSPHO1 phosphatase activity; inhibition, % at 13.3 µM; recombinant PHOSPHO1, absorbance phosphatase assay; 290,000 tested, 1.1% active; in the data active = inhibition above about 60%
Target sequence (Q8TCT1 whole entry, looked up): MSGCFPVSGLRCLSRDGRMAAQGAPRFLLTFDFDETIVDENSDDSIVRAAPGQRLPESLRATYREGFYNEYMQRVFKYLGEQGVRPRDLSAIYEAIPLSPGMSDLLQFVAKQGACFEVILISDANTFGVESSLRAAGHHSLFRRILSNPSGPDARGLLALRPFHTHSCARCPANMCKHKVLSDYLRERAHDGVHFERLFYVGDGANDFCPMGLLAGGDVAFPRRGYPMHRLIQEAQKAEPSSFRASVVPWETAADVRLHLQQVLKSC
Runt-SMMHC FRET: blocks binding of human RUNX1 Runt domain to CBFb-SMMHC. Q01196+Q13951. Cerulean-Runt/Venus-CBFb-SMMHC FRET ratio 530/480, 1 h. inhibition, % at 20 µM. 220,000 tested, 0.74% active;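 active = mean inhibition across duplicate retests at 20 µM reaching about 50%, limit read from the data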;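 note: 0% = DMSO wells and 100% = wells with excess untagged CBFb-SMMHC; inhibitors lower the FRET ratio by blocking Runt binding to CBFb-SMMHC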
Wee1 stabilizer: inhibitors of human Wee1 degradation; HeLa Luc-Wee1K328M stability, luciferase luminescence; 100% = proteasome inhibitor MG132 effect; reporter increase, % at 5 µM; 220,000 tested, 1.2% active; AID 1321; P30291;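 active = activation above the mean of all tested compounds plus 3 SD, set per screening run, cut at about 8.8% in these data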;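 note: cells exposed to compound for 20 h before luminescence read; 0% = DMSO alone and 100% = MG132 at 30 µM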
YIC FRET counter: counter-screen: alters YIC FRET probe signal; Purified YIC probe, intramolecular FRET ratio YFP/CFP; shares compounds with RanGTP-Imp inh; 1,000 tested, 40% active; IC50, µM; AID 435026;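 active = fitted half-maximal inhibitory concentration no more than tenfold above the top dose tested; inconclusive = flat fit with 30 to 70% activity, or poor fit; inactive = half-maximal concentration beyond tenfold above the top dose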
* hit, by the source's call; u = inconclusive; x = no result shown.

SMILES	RanGTP-Imp inh	Runt-CBFb FRET	Efa HMGR inh	PHOSPHO1 inh	Runt-SMMHC FRET	Wee1 stabilizer	YIC FRET counter
O=c1cc(N2CCOCC2)c2ccccc2o1	4	2	-1	14	0	-1	x
Cc1cc2oc3cc(NCCC4CCCN4C)ccc3c(=O)c2cc1C (centres undefined)	31*	x	x	x	x	x	8.9*
Cc1cc(C)c(C2=CC(c3ccccc3)n3ncnc3N2)cc1C (centres undefined)	18*	x	x	x	x	x	30*
COc1ccc(-n2c(N)c(C(=O)NCc3ccco3)c3nc4ccccc4nc32)c(OC)c1	33*	40	-2	-24	95*	-1	19*
COc1ccc(-c2c(N)nnc3c2[nH]c2ccccc23)cc1OC	27*	0	3	11	4	-2	>50
CC(C)(C)NC(=O)C(c1ccco1)N(Cc1ccc(F)cc1)C(=O)c1snc(C(N)=O)c1N (centres undefined)	28*	-4	3	13	2	2	>50
CC(C)OC(=O)C(C#N)c1nc2ccccc2nc1N1CCCC1 (centres undefined)	-3	5	-2	-16	4	1	x
CCOC(=O)c1c(C)[nH]c(C)c1S(=O)(=O)N(C)CC(=O)N(C)Cc1ccccc1	0	x	x	26	x	x	x
CC(=O)N1CCSc2ccc(S(=O)(=O)Nc3ccccc3C)cc21	0	x	x	12	x	x	x
CC1(C)CC(=O)C/C(=N\NC(=O)C2CC23CCC3)C1 (centres undefined)	18*	2	-4	41	1	-2	>50
CCCc1noc(-c2cccc([N+](=O)[O-])c2)n1	24*	0	-5	-19	2	5	>50
O=C(O)c1cc(C(=O)O)cc(-c2ccc(/C=c3/sc4nc5ccccc5n4c3=O)o2)c1	x	37	1	-143	11	1	x
Cn1c(=O)c2c(ncn2CCOc2ccc(F)cc2)n(C)c1=O	16*	x	x	43	x	x	>50
CCOc1ccc2nc(SCC(=O)NCc3ccc4c(c3)OCO4)[nH]c2c1	30*	2	0	3	4	-1	>50
O=C1CC(c2ccccc2)CC(O)=C1C=NCc1ccccc1 (centres undefined)	1	x	-2	41	-2	-2	x
CCOc1ccc(NC(=O)CN2C(=O)COc3ccc(Cl)cc32)cc1	18*	3	3	0	1	-2	>50
COc1ccc(CCNc2nc3ccccc3n3nnnc23)cc1OC	28*	19	-3	-11	31	3	25*
CN(C)CC1CCCCC1OC(=O)c1ccc(Cl)cc1 (centres undefined)	2	0	-9	-10	2	2	x
CCc1ccc(-c2nc(CSCC(=O)N3CCN(c4ccccn4)CC3)c(C)o2)cc1	18*	-3	-6	24	-2	-1	>50
Cc1ccc(NC(=O)[C@@]2(CC(=O)O)CC(/C=C/c3ccccc3)=NO2)c(C)c1	3	x	x	15	x	x	x
CCOC(=O)N1CCN(/C=C(\C#N)c2nc3ccccc3s2)CC1	21*	-2	4	8	-2	-1	>50
COCCNc1cc(C)nc2cc(-c3ccc(C)cc3)nn12	19*	3	-5	-8	25	-3	3.8*
O=C(OCc1ccc(O)cc1)c1c(-c2ccsc2)oc2ccc(N3CCOCC3)cc12	9	x	x	21	x	x	x
Cc1cccc(C)c1OCC(=O)OC/C(O)=C(\C#N)c1nc2ccccc2[nH]1	26*	3	3	3	1	0	>50
CCn1c(=Nc2ccc(N3CCOCC3)cc2)ccc2ccccc21	3	6	-13	-27	3	0	x
SMILES	RanGTP-Imp inh	Runt-CBFb FRET	Efa HMGR inh	PHOSPHO1 inh	Runt-SMMHC FRET	Wee1 stabilizer	YIC FRET counter
Cc1nc2[nH]c(=O)c3c(n2n1)NC1=C(C(=O)CC(C)(C)C1)C3c1ccccc1 (centres undefined)	49*	78*	2	-4	136*	0	4.3*
COc1ccccc1C(=O)NCCNc1nc2cc(C)cc(C)c2cc1C#N	19*	x	x	-7	x	x	40*
CCCOc1cc2c(C#N)c(N3CCCC3)nc(N)c2c(N)n1	6	x	x	x	x	x	x
N#C/C(=C/c1cn(CC(=O)O)c2ccccc12)C(=O)NCc1ccccc1	23*	4	-4	16	4	-1	>50
CN(C)S(=O)(=O)c1cccc(NC(=O)CNC2CCCCC2)c1	27*	-2	x	42	0	-2	>50
Cc1cccn2c(=O)c3cc(C(=O)NC4CCS(=O)(=O)C4)sc3nc12 (centres undefined)	5	6	2	9	9	-1	x
CCC(=O)Nc1c(-c2ccccc2Cl)c(=O)c2ccccc2n1CC	-2	x	x	x	x	x	x
O=c1cc(NCCO)c2ccccc2o1	5	-1	-5	-3	-2	1	x
CC/C(=N\NC(=O)c1cc(C2CC2)[nH]n1)c1ccccc1	38*	x	x	32	x	x	>50
Cc1ccc(C)c2[nH]c(=O)c(CN(CCN3CCOCC3)Cc3nnnn3CC3CCCO3)cc12 (centres undefined)	2	1	-1	5	-4	-1	x
O=C(COC(=O)c1ccc2ccccc2c1)NCCCc1ccccc1	17*	-2	-14	-6	1	-2	>50
Cc1noc(C)c1C(=O)Nc1sc2c(c1C(N)=O)CCC2	26*	-1	-5	-32	-2	-1	>50
Cc1oc2cc(O)ccc2c(=O)c1-c1nncn1-c1ccccc1	37*	32	6	-18	93*	-2	14*
CNS(=O)(=O)c1cc(OC)c(OC)cc1CC(=O)OC	21*	0	-6	-16	2	-1	>50
COC(=O)c1ccc(C2C(C#N)=C(N)Oc3cc(N)ccc32)cc1 (centres undefined)	-9	x	x	x	x	x	x
CCc1nnc(NC(=O)c2c(C)nn(-c3ccccc3)c2Cl)s1	20*	-2	3	-4	-1	3	>50
CCN(CC(=O)NCc1ccc(Cl)cc1)C(=O)CSCC(=O)Nc1ccc(OC)cc1	-5	x	x	x	x	x	x
Cc1ccc(C)c(OCCCC(=O)O)c1	6	0	-3	16	0	-1	x
CCOCCCn1c(=N)c(C(=O)NCc2ccc3c(c2)OCO3)cc2c(=O)n3cccc(C)c3nc21	29*	60*	-6	29	163*	-3	18*
